Measured values taken from ChEMBL document CHEMBL4422635, “Structure-Based Discovery of a Subtype-Selective Inhibitor Targeting a Transient Receptor Potential Vanilloid Channel” (J Med Chem, 2019).
Changes are numbered by the printed parent chain. Calls of active or inactive are those of the source. The rule behind the calls is not given here.

What was measured:
Assay type in all cases: cell-based
[1] = system: Transient receptor potential cation channel subfamily V member 1 (Mus musculus), Q704Y3 [T551L]; test: Antagonist activity at mouse TRPV1 T551L mutant expressed in HEK293T cells assessed as inhibition of 2-APB evoked currents at > 1 uM at -60 mV holding potential by whole-cell patch clamp assay
Sequence of Transient receptor potential cation channel subfamily V member 1 (Mus musculus), Q704Y3 [T551L] (Q704Y3 whole entry T551L): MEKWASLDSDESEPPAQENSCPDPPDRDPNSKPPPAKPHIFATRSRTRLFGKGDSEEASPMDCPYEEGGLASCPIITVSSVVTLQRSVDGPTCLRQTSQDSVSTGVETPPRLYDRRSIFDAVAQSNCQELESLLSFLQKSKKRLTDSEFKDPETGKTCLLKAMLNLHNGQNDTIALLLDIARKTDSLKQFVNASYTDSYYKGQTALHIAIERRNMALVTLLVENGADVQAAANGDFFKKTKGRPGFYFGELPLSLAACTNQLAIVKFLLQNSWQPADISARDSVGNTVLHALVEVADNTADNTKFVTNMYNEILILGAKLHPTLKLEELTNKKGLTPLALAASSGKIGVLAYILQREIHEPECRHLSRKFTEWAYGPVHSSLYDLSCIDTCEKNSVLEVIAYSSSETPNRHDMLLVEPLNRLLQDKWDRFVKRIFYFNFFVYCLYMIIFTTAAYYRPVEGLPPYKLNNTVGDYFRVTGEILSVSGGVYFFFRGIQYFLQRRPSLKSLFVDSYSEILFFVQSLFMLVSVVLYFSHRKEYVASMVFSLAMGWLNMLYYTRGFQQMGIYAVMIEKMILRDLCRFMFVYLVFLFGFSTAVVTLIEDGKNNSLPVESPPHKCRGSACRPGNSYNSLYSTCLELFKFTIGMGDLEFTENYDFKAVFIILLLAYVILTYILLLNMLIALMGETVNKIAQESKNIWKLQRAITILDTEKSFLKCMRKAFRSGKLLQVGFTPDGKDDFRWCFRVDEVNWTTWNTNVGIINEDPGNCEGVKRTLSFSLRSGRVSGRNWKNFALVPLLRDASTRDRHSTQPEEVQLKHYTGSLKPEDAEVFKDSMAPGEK
In short: (§1)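 Whole-cell voltage clamp of transiently transfected HEK293T cells co-expressing GFP, recorded 36-96 h post-transfection. Hold -60 mV; pipettes 3-7 MΩ. Bath 165 mM NaCl, 10 mM HEPES pH 7.3; pipette 140 mM KCl, 10 mM HEPES pH 7.3. Room temperature (~25 °C). IC50 from Hill fits of I/I0, the current ratio after vs before inhibitor; mean ± SEM.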

[2] = molecular target: T1, Transient receptor potential cation channel subfamily V member 3 (Mus musculus) (UniProt Q8K424); test: Antagonist activity at mouse TRPV3 expressed in HEK293T cells assessed as inhibition of 2-APB evoked currents at 3 to 10 uM -60 mV holding potential by whole-cell patch clamp assay; in short: as §1
T1 sequence (whole entry): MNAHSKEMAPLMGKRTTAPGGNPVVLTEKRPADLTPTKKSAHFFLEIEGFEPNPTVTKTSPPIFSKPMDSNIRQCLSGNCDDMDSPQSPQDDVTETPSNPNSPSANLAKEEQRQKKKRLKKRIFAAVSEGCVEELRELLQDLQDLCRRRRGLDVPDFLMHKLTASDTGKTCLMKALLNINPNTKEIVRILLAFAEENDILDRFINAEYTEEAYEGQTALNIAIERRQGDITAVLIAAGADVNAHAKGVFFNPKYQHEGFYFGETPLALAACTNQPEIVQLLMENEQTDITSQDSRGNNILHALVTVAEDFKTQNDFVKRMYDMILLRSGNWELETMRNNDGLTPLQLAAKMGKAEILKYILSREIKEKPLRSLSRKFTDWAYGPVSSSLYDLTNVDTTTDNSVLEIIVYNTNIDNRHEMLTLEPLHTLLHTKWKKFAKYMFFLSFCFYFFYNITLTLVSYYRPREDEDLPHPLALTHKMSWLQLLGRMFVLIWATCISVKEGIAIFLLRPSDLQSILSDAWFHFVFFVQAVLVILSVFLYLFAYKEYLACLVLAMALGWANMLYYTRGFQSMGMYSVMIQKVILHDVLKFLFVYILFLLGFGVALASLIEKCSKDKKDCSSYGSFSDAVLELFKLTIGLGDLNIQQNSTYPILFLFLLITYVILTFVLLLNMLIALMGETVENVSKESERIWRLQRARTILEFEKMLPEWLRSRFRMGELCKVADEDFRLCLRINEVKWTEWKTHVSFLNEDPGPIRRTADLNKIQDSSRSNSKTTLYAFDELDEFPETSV

[3] = system: T2, Transient receptor potential cation channel subfamily V member 2 (Mus musculus), Q9WTR1 [F467A]; test: Antagonist activity at mouse TRPV2 F467A mutant expressed in HEK293T cells assessed as inhibition of 2-APB evoked currents at -60 mV holding potential by whole-cell patch clamp assay; in short: as §1
T2 sequence (whole entry): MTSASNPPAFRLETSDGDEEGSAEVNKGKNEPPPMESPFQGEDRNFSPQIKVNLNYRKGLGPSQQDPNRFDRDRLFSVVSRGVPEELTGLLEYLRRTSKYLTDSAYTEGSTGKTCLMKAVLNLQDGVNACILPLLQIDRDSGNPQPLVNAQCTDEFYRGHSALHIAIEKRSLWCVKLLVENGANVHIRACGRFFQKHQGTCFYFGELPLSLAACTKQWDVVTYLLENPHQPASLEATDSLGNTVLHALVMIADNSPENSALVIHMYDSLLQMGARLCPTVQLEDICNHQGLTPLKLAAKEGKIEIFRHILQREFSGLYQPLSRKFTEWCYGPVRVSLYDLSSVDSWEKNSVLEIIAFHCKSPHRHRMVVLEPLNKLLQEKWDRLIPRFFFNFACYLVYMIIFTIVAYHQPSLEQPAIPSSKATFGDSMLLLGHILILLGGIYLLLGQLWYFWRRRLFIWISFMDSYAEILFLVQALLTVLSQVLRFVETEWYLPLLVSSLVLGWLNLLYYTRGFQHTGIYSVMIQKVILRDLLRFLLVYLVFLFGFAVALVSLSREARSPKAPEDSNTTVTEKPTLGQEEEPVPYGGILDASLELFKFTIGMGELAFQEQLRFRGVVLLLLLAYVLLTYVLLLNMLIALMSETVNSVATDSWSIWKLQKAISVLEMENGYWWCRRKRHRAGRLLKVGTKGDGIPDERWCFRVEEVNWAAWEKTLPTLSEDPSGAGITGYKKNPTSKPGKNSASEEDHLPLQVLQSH

[4] = system: T3, Transient receptor potential cation channel subfamily V member 2 (Mus musculus), Q9WTR1 [F467S]; test: Antagonist activity at mouse TRPV2 F467S mutant expressed in HEK293T cells assessed as inhibition of 2-APB evoked currents at 0.3 to 3 uM by whole-cell patch clamp assay; in short: as §1
T3 sequence (whole entry): T2 sequence (whole entry) with A467S

[5] = system: Transient receptor potential cation channel subfamily V member 1 (Mus musculus), Q704Y3 [S513F,T551L]; test: Antagonist activity at mouse TRPV1 S513F/T551L double mutant expressed in HEK293T cells assessed as inhibition of 2-APB evoked currents at 0.3 to 10 uM at -60 mV holding potential by whole-cell patch clamp assay; in short: as §1
Sequence of Transient receptor potential cation channel subfamily V member 1 (Mus musculus), Q704Y3 [S513F,T551L] (Q704Y3 whole entry S513F/T551L): as the sequence (Q704Y3 whole entry T551L) above, with S513F counted along it

- inhibition [1]: Active
- inhibition [2]: inactive
- inhibition [3]: inactive
- inhibition [4]: inactive
- inhibition [5]: Active
SMILES: CCCN(C)c1cc(C(F)(F)F)nc(SCCC(=O)NCc2ccco2)n1
